PKD1 inh: inhibitors of human PKD1 kinase, biochemical, fluorescence polarization; Serine/threonine-protein kinase D1 (Homo sapiens), Q15139; AID 797, 2007; inhibition, % (test concentration not listed); 200,000 tested, 0.056% active; PKD1 kinase fluorescence polarization assay
Avidin bead fluor: green autofluorescence of compounds with avidin beads – biophysical, 488/530 nm, flow cytometry, artefact control, profiling panel. compound fluorescence 488/530 nm; hits give high values. fluorescence (KMESF) at 10 µM. 220,000 tested, 0.38% active; in the data active means fluorescence above about 47
ABCB1 block: ABCB1 efflux pump inhibitors, primary screen, cell-based, multiplex, flow cytometry, ABCG2 counter-screen | ATP-dependent translocase ABCB1 (Homo sapiens), P08183 | CCRF-Adr cells, JC-1 efflux | inhibition, % at 6.6 µM | 190,000 tested, 0.067% active | AID 1326, 2008; in the data active means inhibition above about 40%;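 further: higher value means more JC-1 retained so stronger ABCB1 efflux block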
Lmaj promast: Leishmania major promastigote growth inhibition, primary screen. Leishmania major promastigotes, resazurin fluorescence viability. inhibition, % at 10 µM. 200,000 tested, 9% active;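 further: promastigotes grown with compound for 44 hours at 28 °C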
ABCG2 block: ABCG2 efflux pump inhibitors, primary screen, multiplex with ABCB1, IgMXP3 cells, flow cytometry. Broad substrate specificity ATP-binding cassette transporter ABCG2 (Homo sapiens), Q9UNQ0. JC-1 efflux. inhibition, % at 6.6 µM. 190,000 tested, 0.1% active;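 active means inhibition above 80%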
Target sequence (Q9UNQ0 whole entry, looked up): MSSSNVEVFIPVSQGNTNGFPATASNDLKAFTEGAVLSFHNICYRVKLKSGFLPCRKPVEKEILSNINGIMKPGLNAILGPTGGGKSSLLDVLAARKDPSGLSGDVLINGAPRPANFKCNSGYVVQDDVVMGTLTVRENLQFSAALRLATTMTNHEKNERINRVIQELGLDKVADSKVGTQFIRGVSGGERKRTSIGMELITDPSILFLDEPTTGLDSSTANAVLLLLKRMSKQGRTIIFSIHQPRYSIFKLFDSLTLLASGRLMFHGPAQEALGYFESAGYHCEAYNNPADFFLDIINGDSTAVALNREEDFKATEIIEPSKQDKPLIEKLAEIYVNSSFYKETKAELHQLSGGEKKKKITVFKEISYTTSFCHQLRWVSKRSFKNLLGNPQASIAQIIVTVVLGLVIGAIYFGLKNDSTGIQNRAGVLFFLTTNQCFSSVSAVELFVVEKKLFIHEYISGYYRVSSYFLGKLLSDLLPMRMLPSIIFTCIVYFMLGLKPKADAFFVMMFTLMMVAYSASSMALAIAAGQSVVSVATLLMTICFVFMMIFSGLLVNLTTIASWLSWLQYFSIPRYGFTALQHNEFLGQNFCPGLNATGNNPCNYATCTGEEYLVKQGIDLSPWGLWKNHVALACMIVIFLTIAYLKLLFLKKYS
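System: two drug-resistant human cell lines, ABCG2 and ABCB1; controls: nicardipine high and DMSO low controls; times: 10 min exposure at 25 °C with rotation, no wash; detection: flow cytometry of retained JC-1 fluorescence; read-out basis: percent efflux inhibition, scaled nicardipine 100% to DMSO 0%; doses: one concentration, 6.6 µM final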
GSH fluor: compound fluorescence on glutathione beads, profiling panel, artefact control, biophysical, 488/530 nm, flow cytometry; fluorescence (KMESF) at 10 µM; 190,000 tested, 0.25% active; GSH beads flow cytometry, compound fluorescence 488/530 nm; hits give high values; in the data active means fluorescence above about 89;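 further: glutathione beads carrying GST-tagged Bcl family fusion proteins plus one bare bead set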
Numbers stand for hits. Only a selection was taken, and hits are over-represented in it overall. Unless noted, no stated cut-off is given here; in the data, active means inhibition above about 50%; inactive means the rest.

COc1cc(/C=C/C(=O)Nc2nnc(CC(C)C)s2)cc(OC)c1OC was read as PKD1 inh inactive, Avidin bead fluor inactive, ABCB1 block inactive, Lmaj promast 58.6, ABCG2 block inactive and GSH fluor inactive.
CCCOCc1ccc(O)c2ncccc12 was read as Avidin bead fluor inactive.
Screening COc1ccc(Cl)c2c1[nH]c1nc(SCc3ccccn3)nnc12 returned PKD1 inh inactive, Avidin bead fluor inactive, ABCB1 block inactive, Lmaj promast 52, ABCG2 block inactive and GSH fluor inactive.
For Cc1ccc2c(c1)N(CC(=O)NCCc1c[nH]c3ccccc13)C(=O)CO2 the results were PKD1 inh inactive, Avidin bead fluor inactive, ABCB1 block inactive, Lmaj promast 53, ABCG2 block inactive and GSH fluor inactive.
For Cc1ccc(NC(=O)CCn2cccc2)cc1Cl the results were PKD1 inh inactive, Avidin bead fluor inactive, ABCB1 block inactive, Lmaj promast inactive, ABCG2 block inactive and GSH fluor inactive.
CCOC(=O)c1c(C)n(C)c2ccc(OCC(N)=O)cc12 was read as PKD1 inh inactive, Avidin bead fluor inactive, ABCB1 block inactive, Lmaj promast inactive, ABCG2 block inactive and GSH fluor inactive.
Screening CN(C)C(=O)c1cn(-c2ccccc2)nc1-c1cc2ccccc2oc1=O returned PKD1 inh inactive, Avidin bead fluor inactive, ABCB1 block inactive, Lmaj promast inactive, ABCG2 block inactive and GSH fluor inactive.
For CCOc1cc(/C=N/NC(=O)C(=O)NCCCOC(C)C)cc(Br)c1O the results were PKD1 inh inactive, Avidin bead fluor inactive, ABCB1 block inactive, Lmaj promast 70, ABCG2 block inactive and GSH fluor inactive.
Screening Cc1ccsc1/C=N/NC(=O)c1ccccn1 returned PKD1 inh inactive, Avidin bead fluor inactive, ABCB1 block inactive, Lmaj promast 60, ABCG2 block inactive and GSH fluor inactive.
For Cc1ccc(S(=O)(=O)Nc2ccccc2/C=N/c2nc3ccccc3n2C(C)C)cc1 the results were PKD1 inh inactive, Avidin bead fluor inactive, ABCB1 block inactive, Lmaj promast 58, ABCG2 block inactive and GSH fluor inactive.
For COc1ccc(NS(=O)(=O)c2ccc(NC(=S)NC(=O)c3ccc(Br)cc3)cc2)nn1 the results were PKD1 inh inactive, Avidin bead fluor inactive, ABCB1 block inactive, Lmaj promast 85, ABCG2 block inactive and GSH fluor inactive.
Screening c1ccc(CN2CCN(c3nc(-c4ccccc4)nc4ccccc34)CC2)cc1 returned PKD1 inh inactive, Avidin bead fluor inactive, ABCB1 block inactive, Lmaj promast 68, ABCG2 block inactive and GSH fluor inactive.
Screening CCN(C(=O)COc1ccc(C)nc1[N+](=O)[O-])C1CCS(=O)(=O)C1 (centres undefined) returned PKD1 inh inactive, Avidin bead fluor inactive, ABCB1 block inactive, Lmaj promast 51.3, ABCG2 block inactive and GSH fluor inactive.
For O=C(CNC(=O)c1ccc(S(=O)(=O)N2CCCC2)cc1)N/N=C/c1ccco1 the results were PKD1 inh inactive, Avidin bead fluor inactive, ABCB1 block inactive, Lmaj promast inactive, ABCG2 block inactive and GSH fluor inactive.
For O=C(NC1CCCC1)c1cccc(Oc2ccccc2)c1 the results were PKD1 inh inactive, Avidin bead fluor inactive, ABCB1 block inactive, Lmaj promast inactive, ABCG2 block inactive and GSH fluor inactive.
For CCc1nccn1S(=O)(=O)c1ccc(Br)cc1Br the results were PKD1 inh inactive, Avidin bead fluor inactive, ABCB1 block inactive, Lmaj promast 89.4, ABCG2 block inactive and GSH fluor inactive.
Screening C=CCN1C(=O)C2(NNc3ccccc3O2)c2ccccc21 (centres undefined) returned PKD1 inh inactive, Avidin bead fluor inactive, ABCB1 block inactive, Lmaj promast inactive, ABCG2 block inactive and GSH fluor inactive.
Screening Oc1ccc2ccccc2c1C=NC1CCCCC1 returned PKD1 inh inactive, Avidin bead fluor inactive, ABCB1 block inactive, Lmaj promast 62, ABCG2 block inactive and GSH fluor inactive.
For CC(=O)NCCn1c(SCc2ccc(C)cc2C)nc2ccccc2c1=O the results were PKD1 inh inactive, Avidin bead fluor inactive, ABCB1 block inactive, Lmaj promast inactive, ABCG2 block inactive and GSH fluor inactive.
COc1ccc(C(CNC(=O)COc2ccc(Br)cc2F)N2CCCC2)cc1 (centres undefined) was read as PKD1 inh inactive, Avidin bead fluor inactive, ABCB1 block inactive, Lmaj promast inactive, ABCG2 block inactive and GSH fluor inactive.
Nc1nnc(SCc2ccc([N+](=O)[O-])cc2)s1 was read as PKD1 inh inactive, Avidin bead fluor inactive, ABCB1 block inactive, Lmaj promast inactive, ABCG2 block inactive and GSH fluor inactive.
For Cc1ccc(C(=O)N2CCN(c3ccc(Cl)cc3)CC2)cc1 the results were PKD1 inh inactive, Avidin bead fluor inactive, ABCB1 block inactive, Lmaj promast inactive, ABCG2 block inactive and GSH fluor inactive.
`O=[N+]([O-])c1nn(-c2ccc3c(c2)OCCO3)n(O)c1=Nc1ccccc1` gave PKD1 inh inactive, Avidin bead fluor inactive, ABCB1 block inactive, Lmaj promast 97, ABCG2 block inactive and GSH fluor inactive.
Cc1nnc(SCc2nc3sc4c(c3c(=O)[nH]2)CCCC4)[nH]c1=O was read as PKD1 inh inactive, Avidin bead fluor inactive, ABCB1 block inactive, Lmaj promast inactive, ABCG2 block inactive and GSH fluor inactive.
`COCCCn1c(SCC(=O)NCc2ccco2)nc2sc3c(c2c1=O)CCC3` gave PKD1 inh inactive, Avidin bead fluor inactive, ABCB1 block inactive, Lmaj promast 50.6, ABCG2 block inactive and GSH fluor inactive.
For Cc1cc(C)c(C(=O)OCCNC(=O)c2cccnc2)cc1C the results were PKD1 inh inactive, Avidin bead fluor 215, ABCB1 block inactive, Lmaj promast inactive, ABCG2 block inactive and GSH fluor inactive.
`CSc1ccc(/C=N/N2CCN(Cc3ccccc3)CC2)cc1` gave PKD1 inh inactive, Avidin bead fluor inactive, ABCB1 block inactive, Lmaj promast inactive, ABCG2 block inactive and GSH fluor inactive.

Assay outcomes from PubChem BioAssay.
